This passage reports activity results from PMC2963662 (Neuropharmacology, 2010).

Test in all cases: two-electrode voltage clamp, Xenopus oocytes
Format in all cases: cell-based
For orientation: In two-electrode clamp one electrode senses voltage and the other passes current.

Test [1] has as its target α5β3γ2 GABAA receptor (rat, oocytes) (Rattus norvegicus, UniProt P18508+P19969). As to conditions: read-out: α5. The method in brief: (§1)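 Oocytes from Xenopus laevis were injected with mRNA made from rat GABAA subunit cDNAs. Two-electrode voltage clamp was done at room temperature, holding at −60 mV, with electrodes filled with […]. Cells were perfused at 6 ml/min with Ringer (90 mM NaCl, 5 mM HEPES pH 7.4, 1 mM MgCl2, KCl, CaCl2). Drug in 0.1% DMSO final was pre-applied for 30 sec, then co-applied with GABA until peak, with washes of up to 15 min.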

In test [2] the target is α2β3γ2 GABAA receptor (rat, oocytes) (Rattus norvegicus, UniProt P18508+P23576). The following applies: read-out: α2. The method in brief:
as §1

For test [3], the target named is α1β3γ2 GABAA receptor (rat, oocytes) (Rattus norvegicus, UniProt P18508+P62813). As to conditions: read-out: α1. In outline: as §1
Test [4] has as its target α3β3γ2 GABAA receptor (rat, oocytes) (Rattus norvegicus, UniProt P18508+P20236). The following applies: read-out: α3. In outline: as §1

Sequence of α5β3γ2 GABAA receptor (rat, oocytes) (P19969 26-464): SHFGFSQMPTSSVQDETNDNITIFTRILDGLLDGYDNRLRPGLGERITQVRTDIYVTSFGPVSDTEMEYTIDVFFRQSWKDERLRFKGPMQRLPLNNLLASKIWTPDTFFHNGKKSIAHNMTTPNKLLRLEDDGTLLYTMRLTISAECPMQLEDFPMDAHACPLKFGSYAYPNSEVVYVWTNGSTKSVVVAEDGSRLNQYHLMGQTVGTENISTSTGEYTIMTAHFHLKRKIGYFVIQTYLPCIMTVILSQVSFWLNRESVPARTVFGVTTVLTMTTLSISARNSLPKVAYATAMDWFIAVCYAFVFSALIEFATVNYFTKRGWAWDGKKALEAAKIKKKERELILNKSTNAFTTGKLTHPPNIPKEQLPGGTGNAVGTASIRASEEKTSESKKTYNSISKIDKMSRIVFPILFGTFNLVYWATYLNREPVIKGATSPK
Sequence of α5β3γ2 GABAA receptor (rat, oocytes) (P18508 39-466): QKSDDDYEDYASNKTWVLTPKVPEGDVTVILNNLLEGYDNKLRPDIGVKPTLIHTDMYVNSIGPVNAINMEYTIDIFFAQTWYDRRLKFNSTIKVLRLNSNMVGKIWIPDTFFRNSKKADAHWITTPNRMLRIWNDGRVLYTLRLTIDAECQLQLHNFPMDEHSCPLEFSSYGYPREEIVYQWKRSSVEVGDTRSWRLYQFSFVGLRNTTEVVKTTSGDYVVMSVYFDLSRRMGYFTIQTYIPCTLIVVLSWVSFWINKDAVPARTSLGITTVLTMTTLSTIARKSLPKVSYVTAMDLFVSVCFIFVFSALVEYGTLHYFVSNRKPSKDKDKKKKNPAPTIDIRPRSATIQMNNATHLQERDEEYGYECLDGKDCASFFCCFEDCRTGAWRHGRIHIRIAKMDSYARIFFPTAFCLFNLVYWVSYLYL
Sequence of α5β3γ2 GABAA receptor (rat, oocytes) (P63079 26-473 partner): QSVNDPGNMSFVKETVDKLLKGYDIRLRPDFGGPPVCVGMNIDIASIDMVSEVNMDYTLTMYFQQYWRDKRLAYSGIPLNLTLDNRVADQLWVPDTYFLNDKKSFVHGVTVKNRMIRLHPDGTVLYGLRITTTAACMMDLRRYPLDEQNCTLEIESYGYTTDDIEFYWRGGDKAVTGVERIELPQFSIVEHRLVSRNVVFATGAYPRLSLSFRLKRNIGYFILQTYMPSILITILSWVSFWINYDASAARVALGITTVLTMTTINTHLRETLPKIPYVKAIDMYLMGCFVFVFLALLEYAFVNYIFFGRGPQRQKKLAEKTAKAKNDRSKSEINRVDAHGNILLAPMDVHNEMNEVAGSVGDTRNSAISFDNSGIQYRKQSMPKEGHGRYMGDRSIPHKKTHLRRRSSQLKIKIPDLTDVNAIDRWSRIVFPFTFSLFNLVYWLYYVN
Sequence of α3β3γ2 GABAA receptor (rat, oocytes) (P20236 29-493): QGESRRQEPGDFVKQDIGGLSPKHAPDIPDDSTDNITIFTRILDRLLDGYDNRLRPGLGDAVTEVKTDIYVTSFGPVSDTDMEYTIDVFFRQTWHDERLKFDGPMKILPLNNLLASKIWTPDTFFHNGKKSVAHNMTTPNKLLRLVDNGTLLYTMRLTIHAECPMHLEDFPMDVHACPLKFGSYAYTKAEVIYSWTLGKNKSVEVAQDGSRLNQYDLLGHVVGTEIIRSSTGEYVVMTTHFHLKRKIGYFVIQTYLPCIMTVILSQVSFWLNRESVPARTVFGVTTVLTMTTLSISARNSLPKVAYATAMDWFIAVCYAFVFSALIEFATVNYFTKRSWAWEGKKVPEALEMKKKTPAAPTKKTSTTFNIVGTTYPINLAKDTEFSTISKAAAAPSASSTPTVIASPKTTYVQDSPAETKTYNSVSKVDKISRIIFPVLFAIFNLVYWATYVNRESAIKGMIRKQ
Sequence of α3β3γ2 GABAA receptor (rat, oocytes) (P18508 39-466): as the sequence (P18508 39-466) above
Sequence of α3β3γ2 GABAA receptor (rat, oocytes) (P63079 26-473 partner): as the sequence (P63079 26-473 partner) above
Sequence of α1β3γ2 GABAA receptor (rat, oocytes) (P62813 28-455): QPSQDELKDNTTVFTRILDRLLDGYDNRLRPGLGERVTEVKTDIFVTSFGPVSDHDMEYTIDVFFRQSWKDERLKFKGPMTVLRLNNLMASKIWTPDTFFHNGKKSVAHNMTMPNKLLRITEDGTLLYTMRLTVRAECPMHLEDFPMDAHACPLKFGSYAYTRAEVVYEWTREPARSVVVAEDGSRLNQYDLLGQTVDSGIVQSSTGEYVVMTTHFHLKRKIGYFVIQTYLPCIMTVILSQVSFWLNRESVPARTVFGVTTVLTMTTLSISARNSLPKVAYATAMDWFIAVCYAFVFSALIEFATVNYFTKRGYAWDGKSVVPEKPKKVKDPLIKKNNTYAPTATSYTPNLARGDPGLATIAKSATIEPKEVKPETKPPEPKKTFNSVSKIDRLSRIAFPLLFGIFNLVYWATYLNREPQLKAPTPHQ
Sequence of α1β3γ2 GABAA receptor (rat, oocytes) (P18508 39-466): as the sequence (P18508 39-466) above
Sequence of α1β3γ2 GABAA receptor (rat, oocytes) (P63079 26-473 partner): as the sequence (P63079 26-473 partner) above
Sequence of α2β3γ2 GABAA receptor (rat, oocytes) (P23576 29-451): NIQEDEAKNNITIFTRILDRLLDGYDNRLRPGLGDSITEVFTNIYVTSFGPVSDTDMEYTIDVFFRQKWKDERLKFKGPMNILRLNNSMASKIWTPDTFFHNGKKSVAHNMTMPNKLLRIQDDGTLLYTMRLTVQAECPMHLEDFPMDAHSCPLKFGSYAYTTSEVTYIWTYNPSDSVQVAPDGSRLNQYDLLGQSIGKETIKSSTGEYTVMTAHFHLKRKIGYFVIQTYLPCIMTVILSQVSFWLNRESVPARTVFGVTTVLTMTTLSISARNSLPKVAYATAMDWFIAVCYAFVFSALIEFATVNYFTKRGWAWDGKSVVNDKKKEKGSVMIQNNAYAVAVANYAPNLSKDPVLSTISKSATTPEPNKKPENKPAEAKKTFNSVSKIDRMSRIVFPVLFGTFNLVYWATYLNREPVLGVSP
Sequence of α2β3γ2 GABAA receptor (rat, oocytes) (P18508 39-466): as the sequence (P18508 39-466) above
Sequence of α2β3γ2 GABAA receptor (rat, oocytes) (P63079 26-473 partner): as the sequence (P63079 26-473 partner) above

For the compound `CN1C(=O)CN=C(c2ccccc2)c2cc(Cl)ccc21` [Diazepam], the activity at 1 µM is 342% in test [1], 536% in test [2], 314% in test [3] and 752% in test [4].
On to `C#Cc1ccc2c(c1)C(c1ccccc1F)=N[C@@H](C)c1c(C(=O)OCC)ncn1-2` [SH-053-2'F-S-CH3, (S)-8-ethynyl-6-(2-fluoro-phenyl)-4-methyl-4H-2,5,10b-triaza-benzo[e]azulene-3-carboxylic acid ethyl ester], for which the activity at 1 µM in test [1] came to 389%.
